The list is not random: actives were taken first. Their share in the collection is about 2.6%.
PAD4 inh: PAD4 (human) enzyme inhibition. Q9UM07. recombinant PAD4, RCA probe fluorescence polarization. inhibition, % at 6.36 µM. 330,000 tested, 0.41% active;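 active means percent inhibition above a cutoff equal to the mean of all tested compounds plus 3 SD, cut at about 15% in these data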;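 further: 0% = PAD4 with RCA probe and DMSO and 100% = probe without PAD4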
Target sequence (Q9UM07 whole entry, looked up): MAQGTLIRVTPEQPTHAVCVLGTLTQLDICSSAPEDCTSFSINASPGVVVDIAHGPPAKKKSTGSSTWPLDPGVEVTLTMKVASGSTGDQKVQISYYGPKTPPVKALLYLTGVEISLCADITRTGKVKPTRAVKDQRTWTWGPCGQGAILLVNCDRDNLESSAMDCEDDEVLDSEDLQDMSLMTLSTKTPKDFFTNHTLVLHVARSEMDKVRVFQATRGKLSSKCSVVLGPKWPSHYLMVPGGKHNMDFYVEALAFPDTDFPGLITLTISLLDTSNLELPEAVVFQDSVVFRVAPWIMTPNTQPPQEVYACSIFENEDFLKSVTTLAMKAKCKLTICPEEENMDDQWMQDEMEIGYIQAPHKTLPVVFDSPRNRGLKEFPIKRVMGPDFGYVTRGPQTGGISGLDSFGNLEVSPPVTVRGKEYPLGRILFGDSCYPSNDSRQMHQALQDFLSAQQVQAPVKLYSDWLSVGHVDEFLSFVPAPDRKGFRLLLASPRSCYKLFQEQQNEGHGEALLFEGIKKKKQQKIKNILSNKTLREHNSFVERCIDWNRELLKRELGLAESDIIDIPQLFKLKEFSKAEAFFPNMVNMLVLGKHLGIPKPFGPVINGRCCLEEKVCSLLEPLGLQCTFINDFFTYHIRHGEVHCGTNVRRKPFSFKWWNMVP
TDP2 absorb: TDP2 (human) inhibition, absorbance primary screen. AID 720702. inhibition, % at 12.8 µM. recombinant TDP2, T5PNP hydrolysis, p-nitrophenol absorbance 415 nm. 370,000 tested, 0.34% active;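 active means inhibition above the mean of all tested compounds plus 3 SD, set per campaign, cut at about 25% in these data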;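 further: 0% = DMSO with enzyme and 100% = buffer with substrate but no TDP2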
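System – recombinant human TDP2 · Amount – 120 nM TDP2 per well · Buffer or medium – Mg2+-containing Tris-HCl buffer, pH 7.5 · Reagent – T5PNP substrate, 5 mM · Dosing – 12.8 µM single point, 1% DMSO · Incubation – 2 h at 37 °C · Measured by – epi absorbance · Read-out basis – percent inhibition · Benchmarks – high control without enzyme, low control DMSO plus TDP2 · Repeats – singlicate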
PRMT1 inh: blocks human protein arginine methyltransferase 1; Q99873; inhibition, % at 2.79 µM; recombinant PRMT1, activity-based probe fluorescence polarization; 370,000 tested, 1.3% active; AID 652257;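 active means inhibition above about 21% made by adding two undisclosed values, limit read from the data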
GSTO1 counter: blocks human GSTO1 in RBBP9 counter-screen; recombinant GSTO1, activity-based probe fluorescence polarization; inhibition, % at 5.96 µM; 300,000 tested, 1.1% active; AID 1974;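 active means inhibition above the campaign mean inhibition plus 3 SD, cut at about 35% in these data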;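 further: 0% = GSTO1-1 with DMSO and 100% = wells lacking GSTO1-1 enzyme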
Apaf-1 inh: human Apaf-1 inhibition | O14727 | 330,000 tested, 0.71% active | inhibition, % at 20 µM | reconstituted apoptosome caspase-3 activity, DEVD-Rh110 fluorescence | AID 489030; active means inhibition of at least 40% at 20 µM;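 further: plate controls were DMSO wells for no effect and DEVD-CHO caspase inhibitor wells for full effect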
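System: reconstituted apoptosome with Apaf-1, cytochrome c, caspase-9, procaspase-3, dATP; Signal: Rh110 fluorescence intensity; Schedule: 30 min compound preincubation, 50 min activation, room temperature; Reagent: cytochrome c trigger plus (Z-DEVD)2-Rh110 caspase-3 substrate.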
Active calls of the source: *.

Screening CCN(CC)S(=O)(=O)c1ccc2c(c1)nc(SCn1nnc3ccccc3c1=O)n2CC returned PAD4 inh -1.1, TDP2 absorb -10.3, PRMT1 inh 21.9*, GSTO1 counter -11.5 and Apaf-1 inh 9.2.
COCCN(Cc1ccccc1)C(=O)c1ccc2c(=O)n3c(nc2c1)CCC3 was read as PAD4 inh -1.1, TDP2 absorb -14.5, PRMT1 inh 4.6, GSTO1 counter 10.3 and Apaf-1 inh 0.0.
Cc1cc(C)n2c(Nc3ccc4c(c3)OCCO4)c(CCc3ccccc3)nc2n1 was read as TDP2 absorb 12.1 and PRMT1 inh 4.0.
COC/C=C/C1=CC2=CC(=O)C(C)(OC(=O)c3cnc4ccccc4n3)C(=O)C2=CN1C1CCCCC1 (stereo unspecified) was read as PAD4 inh 0.2, GSTO1 counter 35.5* and Apaf-1 inh 16.7.
Screening CC(=O)Nc1cn(-c2ccccc2)nc1-c1ccccc1 returned PAD4 inh -3.8, TDP2 absorb -1.0, PRMT1 inh 0.5, GSTO1 counter 4.6 and Apaf-1 inh 0.8.
`O=c1cc(-c2c(O)c3ccccc3n(Cc3ccccc3)c2=O)[nH][nH]1` gave PAD4 inh -4.3, TDP2 absorb -7.7, PRMT1 inh 12.8, GSTO1 counter 35.9* and Apaf-1 inh 17.4.
Screening S=c1nc(-c2sccc2OCc2ccc(Cl)cc2Cl)[nH][nH]1 returned PAD4 inh 0.3, TDP2 absorb -5.5, PRMT1 inh 24.7*, GSTO1 counter -4.2 and Apaf-1 inh 4.3.
`COc1ccc(-n2c(C)cc(/C=C3\C(=O)NN(c4ccccc4)C3=O)c2C)cc1` gave PAD4 inh -3.3, TDP2 absorb -4.7, PRMT1 inh 1.4, GSTO1 counter -5.7 and Apaf-1 inh -1.4.
`CC(C)CC(=O)O/N=C1\C(=O)N(Cc2ccc(Cl)cc2)c2ccc([N+](=O)[O-])cc21` gave PAD4 inh 0.8, GSTO1 counter 40.3* and Apaf-1 inh 17.6.
Screening C=CCN1C(=O)[C@@H](CC(=O)N2CCCC2)[C@]2(C(=O)OCC)CCCCC/C=C/12 returned TDP2 absorb -3.7 and PRMT1 inh 2.3.
Screening COc1cc(NC(=O)c2onc(C)c2Cl)cc(OC)c1OC returned PAD4 inh 1.5, TDP2 absorb 14.6, PRMT1 inh 5.8, GSTO1 counter 2.6 and Apaf-1 inh 2.0.
For C#CCNC(=O)C[C@H]1C[C@@]2(C(=O)OC)C(=C[C@H](C3CCCC3)O[C@@H]2C)N(CCCCCCCC)C1=O the results were TDP2 absorb -10.2 and PRMT1 inh 0.2.
COC(=O)[C@]12C[C@H](CC(=O)N3CCC(c4ccccc4)CC3)C(=O)N(Cc3ccc(Cl)cc3Cl)C1=C[C@H](C(C)C)O[C@@H]2C1CC1 was read as TDP2 absorb -1.1 and PRMT1 inh 3.2.
Screening O=C(COC(=O)c1cc(S(=O)(=O)N2CCc3ccccc3C2)ccc1Cl)NCc1ccco1 returned PAD4 inh -10.5, TDP2 absorb -2.9, PRMT1 inh 6.6, GSTO1 counter -6.5 and Apaf-1 inh 42.6*.
COC1=CC(=O)c2ccccc2C1=O was read as PAD4 inh 10.0 and Apaf-1 inh 78.6*.
For Oc1nc(Nc2ccc(F)cc2)sc1/C=C1\C=Nc2ccccc21 the results were PAD4 inh -5.3, TDP2 absorb -4.2, PRMT1 inh -2.4, GSTO1 counter -27.7 and Apaf-1 inh 13.1.
Screening COC(=O)c1cc(NC(=O)c2ccc(OC)cc2)c(=O)oc1C returned PAD4 inh -5.0, TDP2 absorb -13.0, PRMT1 inh 1.1, GSTO1 counter -0.1 and Apaf-1 inh 2.5.
`COC(=O)c1cc(-c2ccc(OC)c(OC)c2)c(=O)n2c1CCC2` gave TDP2 absorb 8.4 and PRMT1 inh 4.2.
Screening CCNc1ccc(Br)cc(C(=O)/C=C/c2c(Cl)cccc2Cl)c1=O returned PAD4 inh -7.2, GSTO1 counter 36.7* and Apaf-1 inh 32.9.
CCN1/C(=C/C=C/c2oc3ccc4ccccc4c3[n+]2CC)Oc2ccc3ccccc3c21 was read as PAD4 inh -73.4, GSTO1 counter -34.5 and Apaf-1 inh 76.3*.
Screening Cc1ccc(S(=O)(=O)Nc2ccc(Cl)cc2O)cc1 returned TDP2 absorb -5.8 and PRMT1 inh 11.7.
Cc1cc2nc(-c3nnnn3C3CCCCC3)c(=O)[nH]c2cc1C was read as TDP2 absorb 0.1 and PRMT1 inh -3.1.
Screening CCC(Sc1nc2ccccc2o1)C(=O)Nc1nnc(C)s1 (stereo unspecified) returned PAD4 inh 5.0, TDP2 absorb 2.7, PRMT1 inh -0.3, GSTO1 counter 43.7* and Apaf-1 inh 7.1.
Screening O=C(OCC(=O)N1N=C(c2ccc(Cl)cc2)CC1c1ccco1)c1ccco1 (stereo unspecified) returned PAD4 inh 2.6, TDP2 absorb -3.2, PRMT1 inh 2.7, GSTO1 counter -3.5 and Apaf-1 inh 24.9.
For O=C(NCc1ccco1)c1cccc2c1C(=O)c1ccc(N3CCCC3)cc1S2(=O)=O the results were PAD4 inh -19.9, TDP2 absorb -5.9, PRMT1 inh 37.1* and Apaf-1 inh 18.3.
For COc1ccc(NC(=O)C2CC(=O)n3ncnc3N2)cc1 (stereo unspecified) the results were PAD4 inh -2.9, TDP2 absorb 4.8, PRMT1 inh 1.2, GSTO1 counter 4.5 and Apaf-1 inh -12.6.
`CCCCNC(=O)CN(Cc1ccco1)S(=O)(=O)c1ccc(C(C)=O)cc1` gave PAD4 inh 2.4, TDP2 absorb 4.5, PRMT1 inh 2.1 and Apaf-1 inh -0.6.
`O=C1OCCC1=COCCCCCOC=C1CCOC1=O` gave TDP2 absorb 8.3 and PRMT1 inh 1.5.
O=C(CSc1nnc(-c2ccccn2)n1-c1ccc(Cl)cc1)Nc1ccc2c(c1)OCCO2 was read as TDP2 absorb 1.9 and PRMT1 inh 0.5.
For O=C(CCCc1nc2ccccc2s1)N1CCN(c2ccccc2)CC1 the results were PAD4 inh 1.1, TDP2 absorb 5.7, PRMT1 inh 23.3*, GSTO1 counter 2.7 and Apaf-1 inh 8.3.
`Cc1cc(C)c2nc(N3CCCN(C(=O)c4ccco4)CC3)c(C#N)cc2c1` gave PAD4 inh 3.0, TDP2 absorb 5.2, PRMT1 inh 22.3*, GSTO1 counter 0.6 and Apaf-1 inh 23.2.
`O=C(O)CCc1ccc(-c2ccc(Br)cc2)n1CC(=O)O` gave PAD4 inh -8.0, TDP2 absorb 4.6, PRMT1 inh 7.7, GSTO1 counter 9.4 and Apaf-1 inh 2.9.

From PubChem
